Measurements gathered from unrelated publications.
Protocols differ between the studies behind these lines.
Target: Serine/threonine-protein kinase pim-2 (PIM2, Homo sapiens, UniProt Q9P1W9)

The remaining binding of COc1ccc2oc(-c3ccc4nc(N)oc4c3)c/c(=N\c3ccccc3NC(=O)CCN)c2c1 is reported as 103% (binding; 1 µM).
With C#Cc1cnc(Nc2ccnc(CO)c2)nc1Nc1ccccc1S(C)(=O)=NC#N (stereo not shown) the remaining signal was 100% (cell-free assay; 1 µM).
With CN1CCN(C(=O)c2ccc(NC(=O)Nc3ccc(N(C)c4ccnc(Nc5ccc(CS(C)(=O)=O)cc5)n4)cc3)cc2)CC1 the remaining binding was 100% (binding; 1 µM).
With CCCCC(=O)Nc1ccc(-c2ccc3ncn(CCC)c(=O)c3c2)cn1 the remaining binding was 100% (binding; competition with immobilised ligand; 0.5 µM).
Cc1ccc(NC(=O)c2ccnc(C(F)(F)F)c2)cc1-c1cc(OCCO)nc(N2CCOCC2)c1 gave a remaining binding of 82% (binding; 1 µM).
For N#Cc1ccc(NC(=O)Nc2ccccc2)cc1, the remaining binding was 100% (cell-free assay; competition with immobilised ligand; 25 µM).
CC#CC(=O)N1CCC[C@H]1c1nc(-c2ccc(C(=O)Nc3ccccn3)cc2)c2c(N)nccn12 gave an inhibition of 0% (enzyme activity; inhibitor; 1 µM).
The inhibition of C#Cc1cc(-c2cc(Nc3nc(N[C@@H](C)c4ccc(F)cn4)ncc3Cl)n[nH]2)ccc1C=O is reported as 2.74% (enzyme activity; inhibitor; 0.2 µM).
With C=CC(=O)N1CCC[C@@H](n2nc(-c3ccc(Oc4ccccc4)cc3)c3c(N)ncnc32)C1 the inhibition was 3% (enzyme activity; inhibitor; 1 µM).
With C1=C/COCc2cc(ccc2OCCN2CCCC2)Nc2nccc(n2)-c2cccc(c2)COC/1 the remaining binding was 100% (binding; 0.1 µM).
